Experimental data of several laboratories.
Compare with care: the assays were run in different laboratories. pIC50: −log10 of the molar value.
Cell line: MDA-MB-231
Observed: cell growth or viability

For `C[C@H]1[C@H](C)CC[C@]2(C)CC[C@]3(C)C(=CC(=O)[C@@H]4[C@@]5(C)CC[C@@H](O)[C@](C)(C(=O)NCc6cn(-c7ccccc7C(F)(F)F)nn6)[C@@H]5CC[C@]43C)[C@H]12`, the pIC50 was 4.16 (MTT; 24 h).
The pIC50 of `C[C@H]1[C@H](C)CC[C@]2(C(=O)O)CC[C@]3(C)C(=CC[C@@H]4[C@@]5(C)CC[C@H](O)C(C)(C)[C@@H]5CC[C@]43C)[C@H]12` is reported as 4.82 (MTT; 24 h).
`O=C1Nc2ccccc2/C1=N/N=C/c1cccc([N+](=O)[O-])c1` gave an IC50 of 21.1 µg/mL (MTT; 48 h).
The pIC50 of `Cc1cc(NS(=O)(=O)c2ccc(NC(=O)/C(C#N)=C/c3ccc(N4CCCC4)cc3)cc2)no1` is reported as 3.96 (MTT; 48 h).
`COc1cccc(NC(=S)N/N=C/c2cccc3cc4ccccc4nc23)c1` has a pIC50 of less than 4.30 (MTT; 48 h).
`C[C@H]1[C@H](C)CC[C@]2(C)CC[C@]3(C)C(=CC(=O)[C@@H]4[C@@]5(C)CC[C@@H](O)[C@](C)(C(=O)NCc6cn(-c7ccc(Cl)cc7)nn6)[C@@H]5CC[C@]43C)[C@H]12` gave a pIC50 of 3.97 (MTT; 24 h).
`Cc1ccc(S(=O)(=O)n2cc(/C=N/NC(=O)c3ccc(C)c(F)c3)c3ccccc32)cc1` gave a pIC50 of 4.67 (MTT; 48 h).
`Cc1cc(NS(=O)(=O)c2ccc(NC(=O)/C(C#N)=C/c3ccc(N4CCCCC4)cc3)cc2)no1` gave a pIC50 of 4.70 (MTT; 48 h).
`Cc1ccc(S(=O)(=O)n2cc(/C=N/NC(=O)c3ccc(Br)cc3)c3ccccc32)cc1` has a pIC50 of 4.65 (MTT; 48 h).
For `Fc1ccc(NC(=S)N/N=C/c2cccc3cc4ccccc4nc23)cc1`, the pIC50 was less than 4.30 (MTT; 48 h).
`Cc1cc(NS(=O)(=O)c2ccc(NC(=O)/C(C#N)=C/c3ccc(N4CCOCC4)cc3)cc2)no1` has a pIC50 of 4.08 (MTT; 48 h).
With `Cc1ccc(S(=O)(=O)n2cc(/C=N/NC(=O)c3ccccc3Br)c3ccccc32)cc1` the pIC50 was 4.53 (MTT; 48 h).
For `CC(C)=CCc1ncc(/C=C2\NC(=O)[C@H](C(C)C)NC2=O)[nH]1`, the pIC50 was less than 4.82 (SRB).
For `CC(C)CNC(=S)N/N=C/c1cccc2cc3ccccc3nc12`, the pIC50 was less than 4.30 (MTT; 48 h).
`COc1cc([C@@H]2c3cc4c(cc3[C@@H](O[C@@H]3O[C@@H]5CO[C@@H](C)O[C@H]5[C@H](O)[C@H]3O)[C@H]3COC(=O)[C@H]23)OCO4)cc(OC)c1O` has a pIC50 of 5.67 (ATP luminescence; 48 h).
With `C[C@H]1[C@H](C)CC[C@]2(C)CC[C@]3(C)C(=CC(=O)[C@@H]4[C@@]5(C)CC[C@@H](O)[C@](C)(C(=O)NCc6cn(-c7cccc(C(F)(F)F)c7)nn6)[C@@H]5CC[C@]43C)[C@H]12` the pIC50 was 4.15 (MTT; 24 h).
`Cc1ccc(C(C)C)c(OC2=C(Cl)C(=O)c3ccccc3C2=O)c1` gave an IC50 of 60 µg/mL (MTT; 24 h).
The pIC50 of `S=C(N/N=C/c1cccc2cc3ccccc3nc12)Nc1ccccc1` is reported as less than 4.30 (MTT; 48 h).
`Cc1sc2c(c1C)C(c1ccc(Cl)cc1)=N[C@@H](CC(=O)NCCCCNC(=O)COc1cccc3c1C(=O)N(C1CCC(=O)NC1=O)C3=O)c1nnc(C)n1-2` (some centres unmarked) gave a pIC50 of 5.94 (CCK-8; 72 h).
The IC50 of `Nc1ccn([C@@H]2O[C@H](CO)[C@@H](O)C2(F)F)c(=O)n1` is reported as 7.1 µg/mL (MTT; 24 h).
With `Cc1ccc(S(=O)(=O)n2cc(/C=N/NC(=O)c3ccccc3C)c3ccccc32)cc1` the pIC50 was 4.57 (MTT; 48 h).
With `COc1cccc2c1C(=O)c1c(O)c3c(c(O)c1C2=O)C[C@@](O)(C(=O)CO)C[C@@H]3O[C@H]1C[C@H](N)[C@H](O)[C@H](C)O1` the IC50 was 7.19 µg/mL (MTT; 24 h).
The pIC50 of `O=C(Nc1ccccc1)Nc1ccc(Oc2nc3ccccc3n3cnnc23)cc1` is reported as less than 4.17 (MTT; 24 h).
The pIC50 of `C[C@H]1[C@H](C)CC[C@]2(C)CC[C@]3(C)C(=CC(=O)[C@@H]4[C@@]5(C)CC[C@@H](O)[C@](C)(C(=O)NCc6cn(-c7cccc(Br)c7)nn6)[C@@H]5CC[C@]43C)[C@H]12` is reported as 4.21 (MTT; 24 h).
With `CO[C@H]1[C@H](O[C@H]([C@H]2O[C@@H](n3ccc(=O)[nH]c3=O)[C@H](O)[C@@H]2O)[C@H](NCCCNC(=O)[C@@H](NC(=O)[C@@H](NC(=O)N[C@H](C(=O)O)C(C)C)[C@@H]2CCN=C(N)N2)[C@@H](OC(=O)CCCCCCCCCCCCN(O)C(=N)N)C(C)C)C(=O)O)O[C@H](CN)[C@H]1O` the pIC50 was 6.01 (WST-1).
With `Cc1ccc(S(=O)(=O)n2cc(/C=N/NC(=O)c3ccc([N+](=O)[O-])cc3)c3ccccc32)cc1` the pIC50 was 4.41 (MTT; 48 h).
`COc1ccccc1/C=N/N=C1\C(=O)Nc2ccccc21` has an IC50 of 26.3 µg/mL (MTT; 48 h).
`CNC(=S)N/N=C/c1cccc2cc3ccccc3nc12` has a pIC50 of 4.72 (MTT; 48 h).
With `Cc1ccc(S(=O)(=O)n2cc(/C=N/NC(=O)c3ccccc3)c3ccccc32)cc1` the pIC50 was 4.62 (MTT; 48 h).
`Nc1nc2cc(CC[C@H]3C[C@@H](n4ccc5c(N)ncnc54)[C@H](O)[C@@H]3O)ccc2cc1Br` has a pIC50 of less than 4.00 (CCK-8; 72 h).
The pIC50 of `CC(C)[C@@H]1NC(=O)[C@H](Cc2c[nH]cn2)NC1=O` is reported as less than 4.82 (SRB).
`C=CCn1c(=O)c2cnc(Nc3ccc(N4CCN(C)CC4)cc3)nc2n1-c1ccc2c(n1)[C@@](O)(CC)CC2` has a pIC50 of 6.20 (ATP luminescence; 72 h).
The pIC50 of `O=C(Nc1ccc(Cl)cc1)Nc1ccc(Oc2nc3ccccc3n3cnnc23)cc1` is reported as less than 4.17 (MTT; 24 h).
With `Cc1ccc(S(=O)(=O)n2cc(/C=N/NC(=O)c3ccc(C(F)(F)F)cc3)c3ccccc32)cc1` the pIC50 was 4.72 (MTT; 48 h).
`C[C@H]1[C@H](C)CC[C@]2(C)CC[C@]3(C)C(=CC(=O)[C@@H]4[C@@]5(C)CC[C@@H](O)[C@](C)(C(=O)NCc6cn(-c7ccccc7)nn6)[C@@H]5CC[C@]43C)[C@H]12` gave a pIC50 of 3.99 (MTT; 24 h).
